In ChEMBL document CHEMBL4814076, “Discovery of a Potent and Selective Covalent Inhibitor of Bruton's Tyrosine Kinase with Oral Anti-Inflammatory Activity” (ACS Med Chem Lett, 2021):
Activity calls are given as the source filed them. The calls are words filed in the database; no cut-off is given here.

Columns and labels:
[1] = Volume of distribution at steady state in Beagle dog at 2.5 mg/kg, po or 0.5 mg/kg, iv measured upto 24 hrs by LC-MS/MS analysis; type: ADME, organism-based, Canis lupus familiaris; settings: in vivo, read-out: Vdss
Outline: (§1)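 Rats (nonfasted; IV 1 mg/kg, PO 5 mg/kg) and dogs (fasted; IV 0.5 mg/kg, PO 2.5 mg/kg) dosed from 20% hydroxypropyl-β-cyclodextrin solution.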

[2] = molecular target: T1, Tyrosine-protein kinase Lck (Homo sapiens, UniProt P06239); experiment: Inhibition of LCK in human CD4+ T-cells assessed as reduction in anti-CD3/anti-CD28 induced IL-2 secretion at 10 uM incubated for 60 mins followed by anti-CD3/anti-CD28 stimulation and measured after 18 hrs by ELISA; type: tissue-based; settings: CD4+ve Th, time 19.0 hrs
Outline: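 Anti-CD3/anti-CD28 stimulation of T cells. IL-2 secretion measured with compound tested up to 10 μM. An ITK inhibitor served as positive control.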
Target sequence in this assay (P06239 2-509 limits assumed): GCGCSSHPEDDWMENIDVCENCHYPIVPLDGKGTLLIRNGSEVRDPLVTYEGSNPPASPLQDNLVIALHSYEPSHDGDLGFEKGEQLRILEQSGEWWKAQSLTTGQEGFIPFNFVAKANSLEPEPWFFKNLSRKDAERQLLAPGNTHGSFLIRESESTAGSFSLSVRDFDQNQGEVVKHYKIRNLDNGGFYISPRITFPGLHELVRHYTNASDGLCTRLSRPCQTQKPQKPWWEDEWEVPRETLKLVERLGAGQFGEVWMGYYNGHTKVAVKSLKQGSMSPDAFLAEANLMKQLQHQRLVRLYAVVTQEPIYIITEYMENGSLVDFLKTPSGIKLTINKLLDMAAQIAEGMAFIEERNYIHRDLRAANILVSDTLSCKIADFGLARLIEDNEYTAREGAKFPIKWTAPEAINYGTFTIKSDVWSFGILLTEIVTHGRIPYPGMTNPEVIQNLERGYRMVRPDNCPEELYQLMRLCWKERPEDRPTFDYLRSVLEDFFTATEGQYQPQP

[3] = Clearance in Beagle dog at 2.5 mg/kg, po or 0.5 mg/kg, iv measured upto 24 hrs by LC-MS/MS analysis; type: ADME, organism-based, Canis lupus familiaris; settings: in vivo; outline: as §1
[4] = Cmax in Sprague-Dawley rat at 5 mg/kg, po measured upto 24 hrs by LC-MS/MS analysis; type: ADME, organism-based; design: route oral, dose 5 mg/kg, time <=24; settings: in vivo; outline: as §1
[5] = molecular target: T2, Tyrosine-protein kinase Tec (Homo sapiens, UniProt P42680); experiment: Inhibition of recombinant human TEC (174 to end residues) using EFPIYDFLPAKKK as substrate incubated for 40 mins in presence of [gamma33P]ATP by scintillation counting method
T2 sequence (P42680 whole entry): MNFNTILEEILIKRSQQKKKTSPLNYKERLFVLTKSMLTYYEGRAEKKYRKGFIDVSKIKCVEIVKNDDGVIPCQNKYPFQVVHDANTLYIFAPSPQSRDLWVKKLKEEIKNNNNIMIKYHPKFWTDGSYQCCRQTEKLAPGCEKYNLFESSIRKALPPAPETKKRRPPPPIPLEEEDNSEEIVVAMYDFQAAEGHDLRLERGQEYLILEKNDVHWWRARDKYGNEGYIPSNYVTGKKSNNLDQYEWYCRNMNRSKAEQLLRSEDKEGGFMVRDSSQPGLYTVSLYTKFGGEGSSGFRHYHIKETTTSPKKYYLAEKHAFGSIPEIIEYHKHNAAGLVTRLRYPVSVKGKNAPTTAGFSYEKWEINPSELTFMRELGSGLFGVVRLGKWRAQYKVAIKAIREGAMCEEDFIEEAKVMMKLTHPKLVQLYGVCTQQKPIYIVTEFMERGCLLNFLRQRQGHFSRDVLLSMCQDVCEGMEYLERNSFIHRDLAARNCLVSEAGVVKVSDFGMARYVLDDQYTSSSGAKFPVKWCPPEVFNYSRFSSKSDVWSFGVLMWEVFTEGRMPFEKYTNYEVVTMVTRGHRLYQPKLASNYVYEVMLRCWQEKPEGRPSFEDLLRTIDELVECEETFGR

[6] = molecular target: Tyrosine-protein kinase BTK (Mus musculus, UniProt P35991); experiment: Inhibition of BTK in C57Bl/6 mouse splenocyte assessed as reduction in anti-IgM-induced CD69 expression incubated for 1 hr followed anti-IgM stimulation and measured after overnight by flow cytometry analysis; type: tissue-based
Sequence of Tyrosine-protein kinase BTK (Mus musculus, UniProt P35991) (P35991 whole entry): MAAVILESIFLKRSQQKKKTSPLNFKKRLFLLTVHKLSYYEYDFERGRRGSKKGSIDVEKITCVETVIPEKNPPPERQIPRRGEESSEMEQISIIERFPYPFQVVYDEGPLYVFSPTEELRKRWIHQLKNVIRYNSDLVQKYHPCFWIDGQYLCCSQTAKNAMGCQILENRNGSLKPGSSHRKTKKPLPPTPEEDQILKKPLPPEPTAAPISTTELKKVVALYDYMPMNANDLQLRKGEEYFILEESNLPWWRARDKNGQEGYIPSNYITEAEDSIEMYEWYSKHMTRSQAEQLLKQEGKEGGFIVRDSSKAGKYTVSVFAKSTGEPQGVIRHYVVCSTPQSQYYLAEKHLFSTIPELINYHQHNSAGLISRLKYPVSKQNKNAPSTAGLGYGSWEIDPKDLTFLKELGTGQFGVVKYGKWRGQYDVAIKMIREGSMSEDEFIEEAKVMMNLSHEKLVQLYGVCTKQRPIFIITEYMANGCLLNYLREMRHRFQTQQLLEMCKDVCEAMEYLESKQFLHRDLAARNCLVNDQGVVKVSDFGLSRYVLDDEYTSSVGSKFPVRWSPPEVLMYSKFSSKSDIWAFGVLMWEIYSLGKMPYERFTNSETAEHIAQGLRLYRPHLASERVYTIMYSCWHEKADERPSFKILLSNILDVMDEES
Outline: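 Mouse splenocytes stimulated with anti-IgM. CD69 expression measured as the read-out.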

[7] = In vivo protein occupancy at BTK in Wistar rat at 3 mg/kg, po measured after 24 hrs by ELISA relative to control; type: functional
Outline: (§2)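 Single oral dose of 3 mg/kg in rats. BTK occupancy compared with plasma concentration over time out to 48 h.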

[8] = molecular target: Proto-oncogene tyrosine-protein kinase Src (Homo sapiens, UniProt P12931); experiment: Inhibition of recombinant human SRC (1 to 530 residues) using GGEEEEYFELVKKKK as substrate incubated for 40 mins in presence of [gamma33P]ATP by scintillation counting method
Sequence of Proto-oncogene tyrosine-protein kinase Src (P12931 2-536 limits assumed): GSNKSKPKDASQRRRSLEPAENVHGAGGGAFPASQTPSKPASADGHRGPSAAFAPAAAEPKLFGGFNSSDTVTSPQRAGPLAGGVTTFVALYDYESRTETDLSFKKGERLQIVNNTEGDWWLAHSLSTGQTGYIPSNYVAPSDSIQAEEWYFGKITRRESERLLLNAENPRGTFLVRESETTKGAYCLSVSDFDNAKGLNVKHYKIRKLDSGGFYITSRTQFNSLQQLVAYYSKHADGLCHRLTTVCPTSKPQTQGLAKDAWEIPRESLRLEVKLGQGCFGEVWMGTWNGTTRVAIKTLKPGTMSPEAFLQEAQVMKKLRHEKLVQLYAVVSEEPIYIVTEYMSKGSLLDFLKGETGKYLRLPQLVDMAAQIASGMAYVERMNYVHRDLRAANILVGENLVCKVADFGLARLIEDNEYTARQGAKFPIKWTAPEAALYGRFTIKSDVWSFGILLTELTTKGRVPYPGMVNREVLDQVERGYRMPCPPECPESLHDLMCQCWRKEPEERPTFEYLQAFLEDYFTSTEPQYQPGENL

[9] = molecular target: T1, Tyrosine-protein kinase Lck; experiment: Inhibition of recombinant human full length LCK using KVEKIGEGTYGVVYK as substrate incubated for 40 mins in presence of [gamma33P]ATP by scintillation counting method
Target sequence in this assay (P06239 whole entry): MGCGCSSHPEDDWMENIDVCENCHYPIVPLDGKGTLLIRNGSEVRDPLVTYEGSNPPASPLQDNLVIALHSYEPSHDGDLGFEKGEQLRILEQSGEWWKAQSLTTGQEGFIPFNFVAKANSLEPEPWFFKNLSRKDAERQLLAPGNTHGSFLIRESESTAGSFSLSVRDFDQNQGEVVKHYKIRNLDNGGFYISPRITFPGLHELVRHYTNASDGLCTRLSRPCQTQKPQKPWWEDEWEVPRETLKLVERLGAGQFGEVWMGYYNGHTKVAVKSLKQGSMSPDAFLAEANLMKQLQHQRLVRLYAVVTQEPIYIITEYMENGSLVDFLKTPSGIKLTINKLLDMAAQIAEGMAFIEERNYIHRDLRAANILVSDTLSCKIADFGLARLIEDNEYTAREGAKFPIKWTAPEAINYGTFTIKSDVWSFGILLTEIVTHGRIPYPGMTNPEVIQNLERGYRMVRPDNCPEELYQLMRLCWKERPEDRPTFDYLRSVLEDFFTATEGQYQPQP

[10] = molecular target: T3, Tyrosine-protein kinase TXK (Homo sapiens, UniProt P42681); experiment: Inhibition of recombinant human TXK (256 to end residues) using GEEPLYWSFPAKKK as substrate incubated for 40 mins in presence of [gamma33P]ATP by scintillation counting method
T3 sequence (P42681 whole entry): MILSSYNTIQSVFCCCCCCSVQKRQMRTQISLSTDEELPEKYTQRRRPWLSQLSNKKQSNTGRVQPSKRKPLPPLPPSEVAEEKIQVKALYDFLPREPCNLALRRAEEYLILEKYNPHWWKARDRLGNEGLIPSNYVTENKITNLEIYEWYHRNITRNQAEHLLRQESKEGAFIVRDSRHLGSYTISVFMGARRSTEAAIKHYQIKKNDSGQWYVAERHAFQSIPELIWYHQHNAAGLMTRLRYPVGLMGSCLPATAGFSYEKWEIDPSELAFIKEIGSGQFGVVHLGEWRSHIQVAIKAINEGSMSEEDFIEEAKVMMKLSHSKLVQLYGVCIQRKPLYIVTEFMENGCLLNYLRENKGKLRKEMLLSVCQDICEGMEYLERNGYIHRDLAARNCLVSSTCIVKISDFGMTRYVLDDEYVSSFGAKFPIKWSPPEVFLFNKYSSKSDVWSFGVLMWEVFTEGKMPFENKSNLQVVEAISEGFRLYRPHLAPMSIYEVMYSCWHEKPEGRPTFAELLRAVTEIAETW

[11] = Half life in Sprague-Dawley rat at 1 mg/kg, iv measured upto 24 hrs by LC-MS/MS analysis; type: ADME, organism-based; settings: in vivo; outline: as §1
[12] = Clearance in Sprague-Dawley rat at 5 mg/kg, po or 1 mg/kg, iv measured upto 24 hrs by LC-MS/MS analysis; type: ADME, organism-based; settings: in vivo; outline: as §1
[13] = Inhibition of BTK in Wistar rat whole blood assessed as reduction in anti-IgD-induced B220/CD86+ expression incubated for 1 hr followed anti-IgD stimulation and measured after overnight by flow cytometry analysis; type: tissue-based; settings: Rattus norvegicus, Blood, 1 h
Outline: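 B-cell activation induced by anti-IgD in rat whole blood, read as B220+CD86+ cells.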

[14] = Tmax in Sprague-Dawley rat at 5 mg/kg, po measured upto 24 hrs by LC-MS/MS analysis; type: ADME, organism-based; settings: in vivo; outline: as §1
[15] = Half life in Beagle dog at 0.5 mg/kg, iv measured upto 24 hrs by LC-MS/MS analysis; type: ADME, organism-based, Canis lupus familiaris; settings: in vivo; outline: as §1
[16] = molecular target: Tyrosine-protein kinase BTK (Homo sapiens, UniProt Q06187); experiment: Irreversible covalent inhibition of recombinant unphosphorylated human GST-tagged BTK kinase domain (389 to 659 residues) expressed in insect cells assessed as protein-compound adduct formation under native conditions by HPLC analysis
Sequence of Tyrosine-protein kinase BTK (Homo sapiens, UniProt Q06187) (Q06187 whole entry, the tested form may be a part): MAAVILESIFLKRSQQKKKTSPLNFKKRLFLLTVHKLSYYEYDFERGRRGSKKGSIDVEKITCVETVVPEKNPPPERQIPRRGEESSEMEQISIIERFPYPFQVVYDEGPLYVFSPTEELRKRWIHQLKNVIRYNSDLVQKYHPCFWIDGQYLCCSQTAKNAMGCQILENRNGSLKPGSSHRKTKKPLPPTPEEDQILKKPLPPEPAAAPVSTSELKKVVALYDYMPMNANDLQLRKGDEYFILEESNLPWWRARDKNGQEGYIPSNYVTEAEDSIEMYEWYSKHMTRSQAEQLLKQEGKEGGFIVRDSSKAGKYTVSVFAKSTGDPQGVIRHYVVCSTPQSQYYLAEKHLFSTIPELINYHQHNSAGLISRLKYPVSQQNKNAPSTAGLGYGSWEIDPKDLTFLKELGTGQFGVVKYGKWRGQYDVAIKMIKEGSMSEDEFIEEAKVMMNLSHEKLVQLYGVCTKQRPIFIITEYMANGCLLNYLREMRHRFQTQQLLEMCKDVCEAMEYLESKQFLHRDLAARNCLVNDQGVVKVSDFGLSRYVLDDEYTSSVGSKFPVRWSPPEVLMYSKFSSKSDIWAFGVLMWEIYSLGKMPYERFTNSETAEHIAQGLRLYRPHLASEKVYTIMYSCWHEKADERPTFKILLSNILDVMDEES
Outline: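 BTK protein incubated with compound. Adduct mass measured under denaturing and nondenaturing conditions.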

[17] = In vivo protein occupancy at BTK in Wistar rat at 3 mg/kg, po measured after 48 hrs by ELISA relative to control; type: functional; outline: as §2
[18] = molecular target: Tyrosine-protein kinase HCK (Homo sapiens, UniProt P08631); experiment: Inhibition of recombinant human HCK (230 to 497 residues) using GGMEDIYFEFMGGKKK as substrate incubated for 40 mins in presence of [gamma33P]ATP by scintillation counting method
Sequence of Tyrosine-protein kinase HCK (P08631 whole entry, the tested form may be a part): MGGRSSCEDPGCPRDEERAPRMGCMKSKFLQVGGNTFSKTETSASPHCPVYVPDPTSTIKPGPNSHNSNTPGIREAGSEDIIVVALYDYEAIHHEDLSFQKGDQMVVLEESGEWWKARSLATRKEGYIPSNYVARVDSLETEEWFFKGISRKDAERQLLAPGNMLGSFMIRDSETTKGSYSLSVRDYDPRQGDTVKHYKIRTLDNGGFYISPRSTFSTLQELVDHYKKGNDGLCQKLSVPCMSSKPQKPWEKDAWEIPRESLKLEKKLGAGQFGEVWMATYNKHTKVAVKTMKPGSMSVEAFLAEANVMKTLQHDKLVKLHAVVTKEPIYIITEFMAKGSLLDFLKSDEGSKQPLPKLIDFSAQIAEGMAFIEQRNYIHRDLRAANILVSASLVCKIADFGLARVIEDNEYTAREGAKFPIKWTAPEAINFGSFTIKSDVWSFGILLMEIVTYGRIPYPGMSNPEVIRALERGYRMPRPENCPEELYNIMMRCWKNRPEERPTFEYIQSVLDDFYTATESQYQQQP

Vd [1]: 1.1 L/kg
inhibition [2]: inactive
clearance [3]: 8 mL/min/kg
Cmax [4]: 600 nM
IC50 [5]: 409 nM
IC50 [6]: 11 nM
IC50 [8]: 3490 nM
IC50 [9]: 130 nM
IC50 [10]: 1770 nM
half-life [11]: 0.3 h
clearance [12]: 39.6 mL/min/kg
IC50 [13]: 130 nM
Tmax [14]: 1 h
half-life [15]: 1.9 h
inhibition [16]: Active
IC50 [18]: > 30000 nM
SMILES: C=CC(=O)N1CC[C@@H](NC(=O)c2sc3nccc4c3c2NC(=O)N4c2ccc(Oc3ccccc3)cc2C)C1
Activity [7]: 70%
Activity [17]: 50%
